Reference: ChEMBL document CHEMBL1152931, “Glycogen phosphorylase inhibitory effects of 2-oxo-1,2-dihydropyridin-3-yl amide derivatives” (Bioorg Med Chem, 2009)

How the values were obtained:
[1] = target: T1, Glycogen phosphorylase, muscle form (Oryctolagus cuniculus) (UniProt P00489); experiment: Inhibition of rabbit muscle glycogen phosphorylase at 222 uM
T1 sequence (whole entry): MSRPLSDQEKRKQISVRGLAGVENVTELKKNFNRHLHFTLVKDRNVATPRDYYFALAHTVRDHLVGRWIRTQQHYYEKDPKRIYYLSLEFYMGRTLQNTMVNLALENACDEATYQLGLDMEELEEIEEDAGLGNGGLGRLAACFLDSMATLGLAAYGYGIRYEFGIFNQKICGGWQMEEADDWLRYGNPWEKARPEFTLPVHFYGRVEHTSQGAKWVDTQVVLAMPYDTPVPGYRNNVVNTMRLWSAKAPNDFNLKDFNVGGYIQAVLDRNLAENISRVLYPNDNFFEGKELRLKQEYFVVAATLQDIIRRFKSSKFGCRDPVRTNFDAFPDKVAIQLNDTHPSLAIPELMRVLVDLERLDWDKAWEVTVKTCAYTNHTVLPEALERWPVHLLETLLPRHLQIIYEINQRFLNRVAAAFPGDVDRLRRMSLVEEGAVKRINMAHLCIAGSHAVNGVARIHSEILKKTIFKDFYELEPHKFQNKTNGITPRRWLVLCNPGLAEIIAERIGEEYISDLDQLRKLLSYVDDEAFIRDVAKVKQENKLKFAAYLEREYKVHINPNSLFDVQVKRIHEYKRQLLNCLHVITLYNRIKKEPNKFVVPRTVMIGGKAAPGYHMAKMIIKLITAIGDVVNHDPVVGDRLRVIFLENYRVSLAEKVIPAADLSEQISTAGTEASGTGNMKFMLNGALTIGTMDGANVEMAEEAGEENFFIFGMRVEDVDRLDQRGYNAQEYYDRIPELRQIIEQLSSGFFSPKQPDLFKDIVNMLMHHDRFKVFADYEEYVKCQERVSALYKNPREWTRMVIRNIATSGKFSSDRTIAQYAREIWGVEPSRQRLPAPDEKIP
Method in brief: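 Rabbit muscle glycogen phosphorylase a at 0.475 µg/mL, assayed in the glycogen-synthesis direction. Run 30 min at 22 °C. Compounds added in 14% DMSO. Released phosphate read at 620 nm by malachite green/ammonium molybdate in 1 M HCl. Duplicates on two occasions, averaged.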

[2] = target: T2, Glycogen phosphorylase, muscle form (Oryctolagus cuniculus, UniProt P00489); experiment: Inhibition of rabbit muscle glycogen phosphorylase
T2 sequence (P00489 whole entry): T1 sequence (whole entry)

[3] = target: T1, Glycogen phosphorylase, muscle form (Oryctolagus cuniculus); conditions: 111 uM

| inhibition [1] [%] | IC50 [2] [µM] | inhibition [3] [%] | Structure (SMILES) |
| --- | --- | --- | --- |
| < 20 |  |  | CCCNc1cccn(CC(=O)N2CCCC2)c1=O |
| 40 | 120 |  | O=C(Cn1cccc(NCc2ccccc2)c1=O)N[C@H](CO)c1ccccc1 |
| < 20 |  |  | CC(C)(CO)NC(=O)Cn1cccc(NC(=O)c2ccccc2)c1=O |
| 40 | 1770 |  | CCCNc1cccn(CC(=O)NCc2ccc(Cl)c(Cl)c2)c1=O |
| < 20 |  |  | O=C(Cn1cccc(NC(=O)c2ccccc2)c1=O)NN1CCOCC1 |
| < 20 |  |  | CCCCNC(=O)Cn1cccc(NC(=O)c2ccccc2)c1=O |
| < 20 |  |  | COCCCNC(=O)Cn1cccc(NC(=O)c2ccccc2)c1=O |
| < 20 |  |  | O=C(Cn1cccc(NCc2ccccc2)c1=O)N1CCCC1 |
| < 20 |  |  | O=C(Cn1cccc(NC(=O)c2ccccc2)c1=O)N[C@H](CO)c1ccccc1 |
| < 20 |  |  | CCOC(=O)Cn1cccc(NC(=O)c2ccccc2)c1=O |
| < 20 |  |  | O=C(Cn1cccc(NC(=O)c2ccccc2)c1=O)NC1CCN(Cc2ccccc2)CC1 |
| < 20 |  |  | CC(=O)Nc1cccn(CC(=O)N2CCCC2)c1=O |
| < 20 |  |  | CCCNC(=O)Cn1cccc(NCc2ccccc2)c1=O |
| < 20 |  |  | CCNC(=O)Cn1cccc(NC(=O)c2ccccc2)c1=O |
| < 20 |  |  | O=C(Cn1cccc(NC(=O)c2ccccc2)c1=O)NCCCN1CCOCC1 |
| < 20 |  |  | CCCNc1cccn(CC(=O)OCC)c1=O |
| < 20 |  |  | CC(=O)Nc1cccn(CC(=O)NC(C)C)c1=O |
| < 20 |  |  | CCCNC(=O)Cn1cccc(NC(=O)c2ccccc2)c1=O |
| 45 | 372 |  | CC(=O)Nc1cccn(CC(=O)NCc2ccc(Cl)c(Cl)c2)c1=O |
|  | 34.2 | 96 | O=C(Cn1cccc(NCc2ccccc2)c1=O)NCc1ccccc1 |
| < 20 |  |  | O=C(Nc1cccn(CC(=O)N2CCOCC2)c1=O)c1ccccc1 |
| < 20 |  |  | CCCNC(=O)Cn1cccc(NCCC)c1=O |
| < 20 |  |  | CC(=O)Nc1cccn(CC(=O)NCCO)c1=O |
| < 20 |  |  | O=C(Cn1cccc(NC(=O)c2ccccc2)c1=O)NCCN1CCCCC1 |

| inhibition [1] [%] | IC50 [2] [µM] | inhibition [3] [%] | Structure (SMILES) |
| --- | --- | --- | --- |
| < 20 |  |  | CCCNC(=O)Cn1cccc(NC(C)=O)c1=O |
| < 20 |  |  | O=C(Cn1cccc(NCc2ccccc2)c1=O)NCc1ccccn1 |
| < 20 |  |  | O=C(Cn1cccc(NC(=O)c2ccccc2)c1=O)NCCO |
| < 20 |  |  | NCCNC(=O)Cn1cccc(NC(=O)c2ccccc2)c1=O |
| < 20 |  |  | O=C(Cn1cccc(NC(=O)c2ccccc2)c1=O)N[C@H](CO)Cc1ccccc1 |
| < 20 |  |  | CC(=O)Nc1cccn(CC(=O)NCc2ccccc2)c1=O |
| 45 | 813 |  | O=C(Cn1cccc(NCc2ccccc2)c1=O)NC1CCN(Cc2ccccc2)CC1 |
| < 20 |  |  | CC(C)NC(=O)Cn1cccc(NC(=O)c2ccccc2)c1=O |
| 80 | 343 |  | CCCNc1cccn(CC(=O)NCc2ccccc2)c1=O |
| 38 | 308 |  | COc1ccccc1CNC(=O)Cn1cccc(NCc2ccccc2)c1=O |
| < 20 |  |  | CCOC(=O)Cn1cccc(NC(C)=O)c1=O |
| < 20 |  |  | O=C(Nc1cccn(CC(=O)N2CCCC2)c1=O)c1ccccc1 |
| 94 |  |  | O=C(Cn1cccc(NCc2ccccc2)c1=O)N[C@H](CO)Cc1ccccc1 |
| < 20 |  |  | O=C(Cn1cccc(NC(=O)c2ccccc2)c1=O)NCc1ccccc1 |
| < 20 |  |  | O=C(Cn1cccc(NC(=O)c2ccccc2)c1=O)NCc1ccccn1 |
| 94 | 6.3 |  | O=C(Cn1cccc(NCc2ccccc2)c1=O)NCc1ccc(Cl)c(Cl)c1 |
| < 20 |  |  | CCOC(=O)Cn1cccc(NCc2ccccc2)c1=O |
| < 20 |  |  | CC(=O)Nc1cccn(CC(=O)NC2CCCCC2)c1=O |
| < 20 |  |  | O=C(Cn1cccc(NC(=O)c2ccccc2)c1=O)N[C@@H](CO)Cc1ccccc1 |
| < 20 |  |  | NS(=O)(=O)c1ccc(CCNC(=O)Cn2cccc(NC(=O)c3ccccc3)c2=O)cc1 |
| 45 | 162 |  | O=C(Cn1cccc(NC(=O)c2ccccc2)c1=O)NCc1ccc(Cl)c(Cl)c1 |
| < 20 |  |  | O=C(Nc1cccn(CC(=O)N2CCCCC2)c1=O)c1ccccc1 |
| < 20 |  |  | CC(C)CNC(=O)Cn1cccc(NC(=O)c2ccccc2)c1=O |
| < 20 |  |  | CC(C)NC(=O)Cn1cccc(NCc2ccccc2)c1=O |
